# Measurements taken from paper PMC11295983 (ESMO Open, 2024).
# Read-outs that look alike come from different tables or passages of the source.
# Tests used:
# [1] = molecular target: phosphorylated FGFR2α (Homo sapiens, UniProt P21802); format: cell-based
# Outline: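 Patients take oral pemigatinib once daily on 21-day cycles, continuous or intermittent, with combination therapy (e.g. i.v. docetaxel 75 mg/m² q3w, i.v. pembrolizumab 200 mg q3w). Steady-state trough is cycle 1 day 14, 0-24 h. Values are mean (SE) inhibition.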
# [2] = test system: advanced solid tumors; assay: Investigator-assessed tumor response per RECIST v1.1, FIGHT-101 part 3; format: in vivo, human
# [3] = test system: patients with advanced solid tumor malignancies; assay: Safety and tolerability; format: in vivo, human
# Outline: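 Patients are ≥18 years with solid tumors that progressed after ≥1 prior line. They self-administer oral pemigatinib 9, 13.5 or 20 mg q.d. on 21-day cycles, continuous or intermittent, combined with chemotherapy, trastuzumab or anti-PD-1 antibody until progression or toxicity. Interruption and dose adjustment are allowed. AE frequency, duration and severity are summarized descriptively for patients receiving ≥1 dose.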
# [4] = test system: patients with advanced malignancies; conditions: monotherapy, parts 1 and 2; cited from earlier work
# [5] = test system: pFGFR2α; conditions: based on in vivo experiments; no reference given; cited from earlier work
# [6] = test system: advanced malignancies; conditions: monotherapy, cited from earlier work
# [7] = both the 9-mg and 13.5-mg doses of pemigatinib
# phosphorylated FGFR2α, sequence (P21802 431-767 limits assumed): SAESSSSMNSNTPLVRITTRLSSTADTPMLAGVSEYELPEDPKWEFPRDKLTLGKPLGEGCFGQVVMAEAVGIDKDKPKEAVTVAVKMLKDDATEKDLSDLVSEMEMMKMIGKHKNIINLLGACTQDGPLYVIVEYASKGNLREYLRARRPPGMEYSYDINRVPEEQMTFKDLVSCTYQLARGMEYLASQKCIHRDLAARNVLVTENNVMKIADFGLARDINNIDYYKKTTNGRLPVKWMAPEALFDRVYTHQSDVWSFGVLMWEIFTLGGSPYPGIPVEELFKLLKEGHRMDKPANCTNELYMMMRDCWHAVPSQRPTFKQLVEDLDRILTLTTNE
compound,measurement,setting,value
pemigatinib + gemcitabine + cisplatin [Pemi/gem/cis],Inhibition of FGFR2α phosphorylation at trough of steady state,[1]; pemigatinib 13.5 mg ID,31%
same,ORR (95% CI),[2]; Total (all pemigatinib doses),37.5%
same,"DOR, individual responder","[2]; pemigatinib 13.5 mg ID, anal cancer, no detectable FGF/FGFR alterations",5.8 months
same,"DOR, individual responder","[2]; pemigatinib 13.5 mg ID, ovarian cancer, no detectable FGF/FGFR alterations",6.6 months
same,Alanine aminotransferase increased (TEAE),[3]; Total (all pemigatinib doses),4 (50.0) n (%)
same,"Alopecia TEAE, patients",[3]; Total (all pemigatinib doses),12.5%
same,Anemia (TEAE),[3]; Total (all pemigatinib doses),8 (100.0) n (%)
same,Aspartate aminotransferase increased (TEAE),[3]; Total (all pemigatinib doses),4 (50.0) n (%)
same,Blood creatinine increased (TEAE),[3]; Total (all pemigatinib doses),5 (62.5) n (%)
same,Constipation (TEAE),[3]; Total (all pemigatinib doses),5 (62.5) n (%)
same,Dehydration (TEAE),[3]; Total (all pemigatinib doses),3 (37.5) n (%)
same,Diarrhea (TEAE),[3]; Total (all pemigatinib doses),4 (50.0) n (%)
same,Dizziness (TEAE),[3]; Total (all pemigatinib doses),3 (37.5) n (%)
same,"Dose interruptions because of TEAEs, patients",[3]; Total (all pemigatinib doses),87.5%
same,"Dose reductions because of TEAEs, patients",[3]; Total (all pemigatinib doses),12.5%
same,Dry mouth (TEAE),[3]; Total (all pemigatinib doses),3 (37.5) n (%)
same,Fatigue (TEAE),[3]; Total (all pemigatinib doses),5 (62.5) n (%)
same,Hyperphosphatemia (TEAE),[3]; Total (all pemigatinib doses),4 (50.0) n (%)
same,"Hyperphosphatemia TEAE, patients",[3]; Total (all pemigatinib doses),50.0%
same,Hypokalemia (TEAE),[3]; Total (all pemigatinib doses),3 (37.5) n (%)
same,Hyponatremia (TEAE),[3]; Total (all pemigatinib doses),4 (50.0) n (%)
same,Nausea (TEAE),[3]; Total (all pemigatinib doses),5 (62.5) n (%)
same,Neutropenia (TEAE),[3]; Total (all pemigatinib doses),4 (50.0) n (%)
same,"Pemigatinib-related TEAEs, patients",[3]; Total (all pemigatinib doses),87.5%
same,Stomatitis (TEAE),[3]; Total (all pemigatinib doses),3 (37.5) n (%)
same,"TEAEs related to the combination partner, patients",[3]; Total (all pemigatinib doses),100.0%
same,Thrombocytopenia (TEAE),[3]; Total (all pemigatinib doses),5 (62.5) n (%)
same,Vomiting (TEAE),[3]; Total (all pemigatinib doses),3 (37.5) n (%)
same,White blood cell count decreased (TEAE),[3]; Total (all pemigatinib doses),4 (50.0) n (%)
same,"Anemia TEAE, patients",[3]; pemigatinib 13.5 mg ID,100.0%
pemigatinib + trastuzumab [Pemi/tras],Inhibition of FGFR2α phosphorylation at trough of steady state,[1]; [7],exceeded 50%
same,ORR (95% CI),[2]; pemigatinib 13.5 mg ID,0%
same,Alopecia (TEAE),[3]; pemigatinib 13.5 mg ID,5 (83.3) n (%)
same,"Alopecia TEAE, patients",[3]; pemigatinib 13.5 mg ID,83.3%
same,Anemia (TEAE),[3]; pemigatinib 13.5 mg ID,2 (33.3) n (%)
same,Constipation (TEAE),[3]; pemigatinib 13.5 mg ID,2 (33.3) n (%)
same,Cough (TEAE),[3]; pemigatinib 13.5 mg ID,4 (66.7) n (%)
same,Decreased appetite (TEAE),[3]; pemigatinib 13.5 mg ID,3 (50.0) n (%)
same,Diarrhea (TEAE),[3]; pemigatinib 13.5 mg ID,3 (50.0) n (%)
same,Dry eye (TEAE),[3]; pemigatinib 13.5 mg ID,2 (33.3) n (%)
same,Dry mouth (TEAE),[3]; pemigatinib 13.5 mg ID,4 (66.7) n (%)
same,Dyspepsia (TEAE),[3]; pemigatinib 13.5 mg ID,2 (33.3) n (%)
same,Dyspnea (TEAE),[3]; pemigatinib 13.5 mg ID,2 (33.3) n (%)
same,Epistaxis (TEAE),[3]; pemigatinib 13.5 mg ID,2 (33.3) n (%)
same,Fatigue (TEAE),[3]; pemigatinib 13.5 mg ID,2 (33.3) n (%)
same,"Fatigue TEAE, patients",[3]; pemigatinib 13.5 mg ID,33.3%
same,Headache (TEAE),[3]; pemigatinib 13.5 mg ID,2 (33.3) n (%)
same,Hyperphosphatemia (TEAE),[3]; pemigatinib 13.5 mg ID,5 (83.3) n (%)
same,"Hyperphosphatemia TEAE, patients",[3]; pemigatinib 13.5 mg ID,83.3%
same,Nausea (TEAE),[3]; pemigatinib 13.5 mg ID,2 (33.3) n (%)
same,"Pemigatinib-related TEAEs, patients",[3]; pemigatinib 13.5 mg ID,83.3%
same,Pyrexia (TEAE),[3]; pemigatinib 13.5 mg ID,2 (33.3) n (%)
same,Sinusitis (TEAE),[3]; pemigatinib 13.5 mg ID,3 (50.0) n (%)
same,Stomatitis (TEAE),[3]; pemigatinib 13.5 mg ID,2 (33.3) n (%)
same,"TEAEs related to the combination partner, patients",[3]; pemigatinib 13.5 mg ID,50.0%
same,Taste disorder (TEAE),[3]; pemigatinib 13.5 mg ID,2 (33.3) n (%)
same,Upper respiratory tract infection (TEAE),[3]; pemigatinib 13.5 mg ID,2 (33.3) n (%)
CCN1C(=O)N(c2c(F)c(OC)cc(OC)c2F)Cc2cnc3[nH]c(CN4CCOCC4)cc3c21 [pemigatinib],"Alopecia, patients",[4],31.3%
same,"Diarrhea, patients",[4],32.0%
same,"Dose reductions, patients",[4],4.6%
same,"Dry mouth, patients",[4],38.3%
same,"Fatigue, patients",[4],39.1%
same,"Hyperphosphatemia, patients",[4],75.0%
same,Patients who discontinued pemigatinib because of TEAEs,[4],10.2%
same,"Pemigatinib interruption used to manage TEAEs, patients",[4],51.6%
same,"Stomatitis, patients",[4],34.4%
same,IC50,[5],0.0226 µM
same,Patients with partial responses (PRs),[6]; 128 patients in parts 1 or 2,9.4%
same,ORR among patients with FGFR mutations,[6]; parts 1 or 2,23.1%
same,ORR among patients with FGFR rearrangements,[6]; parts 1 or 2,25.0%
pemigatinib + retifanlimab [Pemi/reti],ORR (95% CI),[2]; Total (all pemigatinib doses),11.1%
same,"DOR, individual responder","[2]; pemigatinib 13.5 mg CD, ovarian cancer, no detectable FGF/FGFR alterations",4.2 months
same,"DOR, individual responder","[2]; pemigatinib 13.5 mg CD, urothelial cancer, FGF3/4/19 amplification",8.3 months
same,Alopecia (TEAE),[3]; Total (all pemigatinib doses),6 (33.3) n (%)
same,Dehydration (TEAE),[3]; Total (all pemigatinib doses),8 (44.4) n (%)
same,Diarrhea (TEAE),[3]; Total (all pemigatinib doses),7 (38.9) n (%)
same,Dry mouth (TEAE),[3]; Total (all pemigatinib doses),9 (50.0) n (%)
same,Fatigue (TEAE),[3]; Total (all pemigatinib doses),11 (61.1) n (%)
same,Hyperphosphatemia (TEAE),[3]; Total (all pemigatinib doses),11 (61.1) n (%)
same,"Hyperphosphatemia TEAE, patients",[3]; Total (all pemigatinib doses),61.1%
same,Hypomagnesemia (TEAE),[3]; Total (all pemigatinib doses),6 (33.3) n (%)
same,"Pemigatinib-related TEAEs, patients",[3]; Total (all pemigatinib doses),94.4%
same,Stomatitis (TEAE),[3]; Total (all pemigatinib doses),12 (66.7) n (%)
same,"Stomatitis TEAE, patients",[3]; Total (all pemigatinib doses),66.7%
same,"TEAEs related to the combination partner, patients",[3]; Total (all pemigatinib doses),88.9%
same,"Stomatitis TEAE, patients",[3]; pemigatinib 13.5 mg CD,77.8%
pemigatinib + docetaxel [Pemi/doc],Inhibition of FGFR2α phosphorylation at trough of steady state,[1]; [7],exceeded 50%
same,ORR (95% CI),[2]; pemigatinib 13.5 mg ID,14.3%
same,"DOR, individual responder","[2]; urothelial tract/bladder cancer, FGF10 amplification",12.5 months
same,Alopecia (TEAE),[3]; pemigatinib 13.5 mg ID,3 (42.9) n (%)
same,Anemia (TEAE),[3]; pemigatinib 13.5 mg ID,4 (57.1) n (%)
same,Constipation (TEAE),[3]; pemigatinib 13.5 mg ID,3 (42.9) n (%)
same,Dehydration (TEAE),[3]; pemigatinib 13.5 mg ID,5 (71.4) n (%)
same,Diarrhea (TEAE),[3]; pemigatinib 13.5 mg ID,6 (85.7) n (%)
same,"Diarrhea TEAE, patients",[3]; pemigatinib 13.5 mg ID,85.7%
same,"Dose interruptions because of TEAEs, patients",[3]; pemigatinib 13.5 mg ID,42.9%
same,Dysgeusia (TEAE),[3]; pemigatinib 13.5 mg ID,3 (42.9) n (%)
same,Fatigue (TEAE),[3]; pemigatinib 13.5 mg ID,6 (85.7) n (%)
same,"Fatigue TEAE, patients",[3]; pemigatinib 13.5 mg ID,85.7%
same,Hyperphosphatemia (TEAE),[3]; pemigatinib 13.5 mg ID,6 (85.7) n (%)
same,"Hyperphosphatemia TEAE, patients",[3]; pemigatinib 13.5 mg ID,85.7%
same,Nausea (TEAE),[3]; pemigatinib 13.5 mg ID,4 (57.1) n (%)
same,Neutropenia (TEAE),[3]; pemigatinib 13.5 mg ID,3 (42.9) n (%)
same,"Stomatitis TEAE, patients",[3]; pemigatinib 13.5 mg ID,28.6%
same,"TEAEs related to the combination partner, patients",[3]; pemigatinib 13.5 mg ID,71.4%
same,Taste disorder (TEAE),[3]; pemigatinib 13.5 mg ID,3 (42.9) n (%)
same,Vomiting (TEAE),[3]; pemigatinib 13.5 mg ID,3 (42.9) n (%)
same,Weight decreased (TEAE),[3]; pemigatinib 13.5 mg ID,3 (42.9) n (%)
pemigatinib + pembrolizumab [Pemi/pembro],Inhibition of FGFR2α phosphorylation at trough of steady state,[1]; [7],exceeded 50%
same,ORR (95% CI),[2]; Total (all pemigatinib doses),26.9%
same,"DOR, individual responder","[2]; pemigatinib 13.5 mg ID, urothelial tract/bladder cancer, FGFR3 p.S249C mutation",50.3 months
same,Alanine aminotransferase increased (TEAE),[3]; Total (all pemigatinib doses),8 (30.8) n (%)
same,Alopecia (TEAE),[3]; Total (all pemigatinib doses),11 (42.3) n (%)
same,Anemia (TEAE),[3]; Total (all pemigatinib doses),12 (46.2) n (%)
same,Aspartate aminotransferase increased (TEAE),[3]; Total (all pemigatinib doses),8 (30.8) n (%)
same,Decreased appetite (TEAE),[3]; Total (all pemigatinib doses),11 (42.3) n (%)
same,Diarrhea (TEAE),[3]; Total (all pemigatinib doses),12 (46.2) n (%)
same,"Dose interruptions because of TEAEs, patients",[3]; Total (all pemigatinib doses),57.7%
same,"Dose reductions because of TEAEs, patients",[3]; Total (all pemigatinib doses),7.7%
same,Dry eye (TEAE),[3]; Total (all pemigatinib doses),8 (30.8) n (%)
same,Dry mouth (TEAE),[3]; Total (all pemigatinib doses),9 (34.6) n (%)
same,"Fatigue TEAE, patients",[3]; Total (all pemigatinib doses),26.9%
same,Hyperphosphatemia (TEAE),[3]; Total (all pemigatinib doses),19 (73.1) n (%)
same,"Pemigatinib-related TEAEs, patients",[3]; Total (all pemigatinib doses),88.5%
same,Stomatitis (TEAE),[3]; Total (all pemigatinib doses),9 (34.6) n (%)
same,"TEAEs related to the combination partner, patients",[3]; Total (all pemigatinib doses),69.2%
same,"Alopecia TEAE, patients",[3]; pemigatinib 13.5 mg CD,55.6%
same,"Dry mouth TEAE, patients",[3]; pemigatinib 13.5 mg CD,55.6%
same,"Hyperphosphatemia TEAE, patients",[3]; pemigatinib 13.5 mg CD,55.6%
same,"Hyperphosphatemia TEAE, patients",[3]; pemigatinib 13.5 mg ID,78.6%
